Measurements pooled from the literature.
Protocols differ between the studies behind these lines.
Cell line: Vero
Effect on: cell growth or viability

| Compound | assay | conditions | IC50 |
| --- | --- | --- | --- |
| O=C1[C@H](CC[C@H](O)c2ccc(F)cc2)[C@@H](c2ccc(O)cc2)N1c1ccc(F)cc1 | MTT | 72 h | 36.5 µg/mL |
| O=C1C[C@@H](c2ccccc2)Oc2c(Cc3ccccc3O)c(O)c(Cc3ccccc3O)c(O)c21 | MTT | 72 h | 48.7 µM |
| C[C@@H]1C[C@H]2[C@@H]3CCC4=CC(=O)C=C[C@]4(C)[C@@]3(F)[C@@H](O)C[C@]2(C)[C@@]1(O)C(=O)CO | MTT | 48 h | 80.1 µM |
| COc1cccc2c1C(=O)c1c(O)c3c(c(O)c1C2=O)C[C@@](O)(C(=O)CO)C[C@@H]3O[C@H]1C[C@H](N)[C@H](O)[C@H](C)O1 | MTT | 72 h | 2.1 µM |
| C/C(=N/NC(=O)c1cn(-c2ccccc2)nc1-c1ccc(Cl)cc1)c1c(O)cc(C)oc1=O | MTT | 48 h | 102 µM |
| NC1=NC(=NS(=O)(=O)c2ccc(N)cc2)NC(=O)C1N=Nc1ccccc1C(=O)O (stereo not shown) | MTT | 72 h | 57.4 µM |
| CO[C@H]1[C@H](O[C@H]([C@H]2O[C@@H](n3ccc(=O)[nH]c3=O)[C@H](O)[C@@H]2O)[C@H](NCCCNC(=O)[C@@H](NC(=O)[C@@H](NC(=O)N[C@H](C(=O)O)C(C)C)[C@@H]2CCN=C(N)N2)[C@@H](OC(=O)CCCCCCCCCCCCN(O)C(=N)N)C(C)C)C(=O)O)O[C@H](CN)[C@H]1O | WST-1 | – | > 35 µM |
| C/C(=N/NC(=O)c1cn(-c2ccccc2)nc1-c1ccccc1)c1c(O)cc(C)oc1=O | MTT | 48 h | 664 µM |
| CO[C@H]1[C@H](O[C@H]([C@H]2O[C@@H](n3ccc(=O)[nH]c3=O)[C@H](O)[C@@H]2O)[C@H](NCCCNC(=O)[C@@H](NC(=O)[C@@H](NC(=O)N[C@H](C(=O)O)C(C)C)[C@@H]2CCN=C(N)N2)[C@@H](O)C(C)C)C(=O)O)O[C@H](CN)[C@H]1O | WST-1 | – | > 35 µM |
| NC1=NN(C(=O)C=Cc2ccccc2)C(=O)C1N=Nc1ccccc1C(=O)O (stereo not shown) | MTT | 72 h | 59.7 µM |
